# Experimental data: ChEMBL document CHEMBL1811920, “Chemical constituents of a marine fungus, Arthrinium sacchari” (J Nat Prod, 2011)
# What was measured:
# [1] = Antiangiogenesis activity in HUAEC assessed as inhibition of VEGF-induced cell proliferation after 72 hrs by MTT assay; assay type: functional; conditions: Homo sapiens
# Method in brief: (§1)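 Cells were purchased primary endothelial cells, maintained at 37 C in 5% CO2: HUVECs in EGM-2 Bulletkit medium and HUAECs in EGM-2MV Bulletkit medium. For the assay, 3 103 cells/well were seeded in culture medium for 3 h, then switched to 1% FBS EBM-2 for 21 h. VEGF (1 nM) and compounds were added for 72 h. Proliferation was read with WST-8 at 450 nm. Ki8751, a VEGFR2 kinase inhibitor, was the positive control.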
# [2] = test system: HUVEC; experiment: Antiangiogenesis activity in HUVEC assessed as inhibition of VEGF-induced cell proliferation after 72 hrs by MTT assay; assay type: functional, cell-based; conditions: Homo sapiens; method in brief: as §1
Compound,IC50 [1],IC50 [2]
C=C[C@]1(C)C=C2C(=O)C3=C4[C@@](C)(CC[C@@H](O)[C@]4(C)[C@@]2(O)CC1)CO3 [LIBERTELLENONE F],97.8 µM,64.1 µM
C=C[C@]1(C)C=C2C(=O)C(O)=C3[C@@](C)(CO)CC[C@@H](O)[C@]3(C)[C@@]2(O)CC1 [LIBERTELLENONE C],68.7 µM,29.7 µM
Cc1c(O)cc(O)c2c(=O)oc(CO)c(C)c12 [DECARBOXYHYDROXYCITRINONE],17.4 µM,7.6 µM
C[C@H]1C/C=C/[C@H]2[C@@H]3O[C@]3(C)[C@@H](C)[C@H]3[C@H](Cc4ccccc4)NC(=O)[C@]32OC(=O)O/C=C/[C@@](C)(O)C1=O [CYTOCHALASIN E],0.011 µM,0.0114 µM
C=C[C@@]1(C)C=C2C(=O)C(O)=C3[C@](C)(C(=O)O)CC[C@@H]4C[C@]34[C@]2(O)C(=O)C1 [MYROCIN A],9.2 µM,11 µM
C=C[C@]1(C)C=C2[C@@H](O)[C@@H]3OC(=O)[C@@]4(C)CC[C@H]5C[C@]5([C@@H]34)[C@@]2(O)C(=O)C1 [MYROCIN D],277 µM,70.8 µM
C=C[C@]1(C)C=C2C(=O)C3=C4[C@@](C)(CC[C@@H](O)[C@]4(C)[C@@]2(O)CC1)[C@@H](O)O3 [LIBERTELLENONE E],238 µM,236 µM
